Compound activity: PubChem, Broad Institute
A selection: hits, their analogues and other compounds. The true share with any hit is near 2.5%.
ERAP1 HTS inh = inhibitors of human ERAP1 aminopeptidase | Q9NZ08 | recombinant ERAP1, Leu-AMC fluorescence, 60 min | inhibition, % at 10.7 µM | 340,000 compounds, 0.15% hits | AID 652197;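 active = mean replicate inhibition of at least 30%, or all replicates individually reaching that 30% level; inactive = mean below 30% and not every replicate reaching it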;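 also: 0% = neutral control wells and 100% = L-leucinethiol positive control wells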
SIRT5 inh = blocks human SIRT5 desuccinylation of peptide. Q9NXA8. Purified SirT5, succinyl-peptide AMC, trypsin-coupled fluorescence. inhibition, % at 15 µM. 330,000 compounds, 1.1% hits. AID 652115; in the data active = inhibition above about 15%; inconclusive = no clear call, values can overlap the other calls
DENV2 CPE = protects cells from dengue virus 2 cytopathic effect | DENV2-infected cells, cytopathic effect rescue, plate reader | 350,000 compounds, 1.7% hits | AID 651640 | CPE inhibition, % at 9.99 µM; in the data active = CPE inhibition above about 20%, passing the limit was not always enough; inconclusive = no clear call, values can overlap the other calls; tested in BHK-21 cells;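 also: 0% = median of neutral control wells and 100% = median of positive control wells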
E-selectin induc = E-selectin induction on HUVECs. P16581. HUVEC E-selectin immunofluorescence imaging; normalized: neutral wells 0, TNF-alpha wells 100. activation, % at 7.58 µM. 260,000 compounds, 0.37% hits;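 active = mean E-selectin-positive cell signal at least 10% of the positive control, reached in at least 60% of replicates, without over 20% cell loss; inconclusive = no rule given, readout overlaps actives, possibly toxicity-flagged; inactive = the rest, including those meeting only one limit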
Target sequence (P16581 whole entry, looked up): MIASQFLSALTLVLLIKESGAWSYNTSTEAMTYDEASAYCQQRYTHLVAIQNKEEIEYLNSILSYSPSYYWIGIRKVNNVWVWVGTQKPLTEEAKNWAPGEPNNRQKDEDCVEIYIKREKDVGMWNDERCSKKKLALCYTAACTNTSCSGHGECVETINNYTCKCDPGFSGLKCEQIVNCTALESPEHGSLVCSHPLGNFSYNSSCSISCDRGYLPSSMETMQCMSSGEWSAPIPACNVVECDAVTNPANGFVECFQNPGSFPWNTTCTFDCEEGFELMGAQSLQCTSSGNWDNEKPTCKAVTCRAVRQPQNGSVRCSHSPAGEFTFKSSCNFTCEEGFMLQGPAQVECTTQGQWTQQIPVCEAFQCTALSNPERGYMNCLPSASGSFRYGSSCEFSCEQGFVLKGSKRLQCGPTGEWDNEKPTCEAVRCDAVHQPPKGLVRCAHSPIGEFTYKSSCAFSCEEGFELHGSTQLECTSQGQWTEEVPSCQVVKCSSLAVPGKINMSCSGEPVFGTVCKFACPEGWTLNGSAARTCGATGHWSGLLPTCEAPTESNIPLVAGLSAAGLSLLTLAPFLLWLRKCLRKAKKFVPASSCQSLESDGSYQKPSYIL
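assay system = HUVEC, human umbilical vein endothelial cells | input = 3,000 HUVEC seeded per well | medium = EGM-2 growth medium on 0.1% gelatin-coated wells | dosing = one compound dose added by pin transfer | signal = immunofluorescence imaging | read-out basis = % PE-positive cells | control set = TNF-alpha, DMSO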
PglD inh = blocks C. jejuni PglD acetyltransferase activity | purified PglD enzyme, DTNB colorimetric CoA detection | AID 602405 | inhibition, % at 12.5 µM | 360,000 compounds, 0.098% hits; in the data active = inhibition above about 16%, passing the limit was not always enough; inconclusive = no clear call, values can overlap the other calls
* = called active by the depositor; ? = inconclusive; · = not tested or not shown; ! = not active in a repeat.

SMILES	ERAP1 HTS inh	SIRT5 inh	DENV2 CPE	E-selectin induc	PglD inh
Cc1ccc(Sc2ncccc2C(=O)NCc2cc([N+](=O)[O-])ccc2O)cc1C	7	1	58*	0	0
O=C(c1cccc([N+](=O)[O-])c1)c1ccccn1	·	-4	1	1	·
Cn1c(=O)c2cc(S(=O)(=O)NC(C(=O)Nc3cccc(F)c3)c3ccccc3)ccc2n(C)c1=O (stereo not drawn)	·	·	78*	0	-2
COC(=O)C[C@@H]1CC[C@H]2[C@H](COc3ccc(NC(=O)c4ccccc4)cc3C(=O)N2C)O1	·	·	·	0	·
O=C(CCN1CCCCC1)NCC[C@@H]1CC[C@H](NC(=O)C2CCC2)[C@@H](CO)O1	-1	1	46*	-1	2
C[C@@H]1CCCCO[C@H](CN(C)C(=O)Nc2ccc(C(F)(F)F)cc2)[C@@H](C)CN([C@@H](C)CO)C(=O)c2cc(NS(=O)(=O)c3ccccc3)ccc2O1	-7	0	-6	1	0
CC1(c2nnc(Cc3ccccc3)o2)CC(c2ccc([N+](=O)[O-])cc2)=NO1 (stereo not drawn)	-6	6	31*	0	-4
CCCn1c(N)c(CC)c(=O)[nH]c1=O	3	1	-7	-1	·
C[C@]12c3[nH]c4ccc(Cl)cc4c3CCN1C(=O)[C@@H](CC(=O)NCCC1=CCCCC1)C[C@@H]2C(=O)N1CCCCC1	-5	-1	0	0	1
O=C(C[C@@H]1CC[C@@H]2[C@H](COC[C@H](O)CN2C(=O)c2ccccn2)O1)N1CCN(c2ccccc2)CC1	-3	4	-13	0	-1
Cc1cc(C(=O)Nc2ccc3c(c2)C(=O)N(C)[C@H]2CC[C@@H](CC(=O)N[C@@H](C)c4ccccc4)O[C@H]2CO3)no1	-4	-1	97*	0	3
CCC1(CC)NC(=O)N(CC(=O)OCC(=O)NC(=O)c2ccc(Cl)cc2)C1=O	4	0	0	0	·
COC(=O)c1[nH]c2cccc(C)c2c1NC(=O)CN1CCN(C(=O)c2ccco2)CC1	·	·	·	·	1
CCN1[C@@H]2c3ccc(-c4ccccc4)c(=O)n3C[C@@H]2[C@@H](CO)[C@@H]1C(=O)NCCc1cn(C)cn1	0	-4	-7	0	-3
O=C(C[C@H]1CC[C@H](NC(=O)Nc2cc(F)ccc2F)[C@@H](CO)O1)Nc1ccccc1	-2	4	·	0	-4
CCC(=O)Nc1ccc2c(c1)C(=O)N(C)[C@H]1CC[C@@H](CC(=O)Nc3cccc(OC)c3)O[C@H]1CO2	·	·	·	0	·
NC(=O)CSc1nc2ccccc2n1-c1ccccc1	-2	26*	·	·	-2
CCOC(=O)C1=C(CS(=O)(=O)c2ccccc2)NC(=O)NC1c1ccc(OC)c(OC)c1 (stereo not drawn)	·	8	0	1	-2
CCC(C)C(CO)NCCCn1cnc2c(SC)ncnc21 (stereo not drawn)	8	26*	-5	0	0
C[C@@H]1CN([C@H](C)CO)C(=O)c2cc(N(C)C)ccc2O[C@@H](C)CCCCO[C@H]1CN(C)C(=O)NC1CCCCC1	-2	4	-16	0	1
C[C@H](CO)N1C[C@H](C)[C@@H](CN(C)C(=O)C2CC2)Oc2ncc(C#CC3CCCC3)cc2C1=O	-1	0	25*	-1	0
Cn1ccnc1SCC(=O)NC1CCCC1	31*	-1	6	·	-3
O=C(C[C@@H]1C=C[C@@H](NC(=O)CN2CCOCC2)[C@H](CO)O1)NC1CCCCC1	-1	26*	8	0	0
C[C@@H]1CCCCO[C@@H](CN(C)Cc2ccncc2)[C@H](C)CN([C@H](C)CO)C(=O)c2cc(NS(=O)(=O)c3ccc(F)cc3)ccc2O1	0	3	-2	0	-2
O=C1CCN(Cc2ccc(Br)cc2)CCN1[C@H](CO)c1ccccc1	·	·	-3	0	-103
SMILES	ERAP1 HTS inh	SIRT5 inh	DENV2 CPE	E-selectin induc	PglD inh
Cc1ccccc1S(=O)(=O)N(C)C[C@@H]1OCc2ccccc2-c2c(n(C)c3ccccc23)C(=O)N([C@@H](C)CO)C[C@@H]1C	2	6	?	-1	-1
O=C(Nc1cccc(F)c1)c1ccc(S(=O)(=O)N2CCCCC2)cc1	7	-15	114*	-1	9
COc1cc(SC)ccc1C(=O)Nc1cccc(S(=O)(=O)NC2=NCCC2)c1	0	15*	?	0	-1
C[C@@H]1CCCCO[C@H](CN(C)Cc2ccncc2)[C@@H](C)CN([C@@H](C)CO)C(=O)c2cc(NC(=O)C3CCCCC3)ccc2O1	·	·	·	0	·
COC(=O)C1=C[C@@H](C(=O)OC)[C@@H]2C3=C(C(=O)[C@@]2(C)NC(=O)c2ccccc2)[C@H](C)C(C(=O)OC)=C(C(=O)OC)[C@@H]3C1	-2	-3	24*	0	-5
C[C@@H]1CCCCO[C@H](CN(C)S(=O)(=O)c2ccc(Cl)cc2)[C@H](C)CN([C@H](C)CO)C(=O)c2cc(N(C)C)ccc2O1	-2	5	89*	1	1
COc1ccc(NC(=O)N(C)C[C@@H]2OCc3ccccc3-c3c(n(C)c4ccccc34)C(=O)N([C@@H](C)CO)C[C@@H]2C)cc1	0	21*	16	0	6
CCN1/C(=N\N)c2cccc3cccc1c23	-2	0	?	37*	·
O=C(Nc1cc(C(=O)Nc2ccccc2C(=O)O)cc(C(=O)Nc2ccccc2C(=O)O)c1)c1ccccc1	0	25*	-1	0	1
O=C(CCCc1ccccc1)Nc1cccc([N+](=O)[O-])c1	-1	-2	40*	·	6
C[C@@H]1CCCCO[C@H](CN(C)Cc2ccncc2)[C@H](C)CN([C@H](C)CO)C(=O)c2cc(NS(=O)(=O)c3ccccc3)ccc2O1	-3	8	28*	·	0
COc1ccc2c3c([nH]c2c1)[C@@H](CO)N(Cc1cc(F)ccc1F)CC31CN(C)C1	0	-3	0	-1	·
O=C(Nc1ccccc1N1CCOCC1)C1=NN(c2ccccc2)C(=O)CC1	3	2	69*	·	-5
COC1CCN(Cc2cn(Cc3ccccc3)nc2-c2cc3ccccc3o2)CC1	·	-1	·	0	-3
CCCC1CC(CCc2ccccc2)OS(=O)(=O)N1 (stereo not drawn)	-2	2	40*	0	-9
CCNC(=O)[C@H]1[C@H](CO)[C@H]2Cn3c(ccc(-c4cccnc4)c3=O)[C@H]2N1Cc1ccc2c(c1)OCO2	-1	12	-2	0	4
O=C(Nc1ccccc1F)N1CCCCN2[C@H](CO)[C@@H](c3ccc(C#Cc4ccccc4)cc3)[C@@H]2C1	-3	6	21*	0	6
O=C(CN1CCOCC1)N[C@@H]1CC[C@H](CCNC(=O)Nc2cc(F)ccc2F)O[C@@H]1CO	2	16*	1	0	-3
C[C@H](CO)N1C[C@H](C)[C@@H](CN(C)S(=O)(=O)c2ccc(F)cc2)Oc2cc(C#Cc3ccc(F)cc3)ccc2S1(=O)=O	-4	23*	-1	0	0
C[C@H](O)C#Cc1ccc2c(c1)O[C@H](CN(C)Cc1ccc(-c3ccccc3)cc1)[C@@H](C)CN([C@@H](C)CO)S2(=O)=O	3	30*	14	0	1
CCNC(=O)C[C@H]1CC[C@H]2[C@@H](COc3ccc(NS(=O)(=O)c4ccccc4C)cc3C(=O)N2C)O1	1	18*	18	0	-1
